The values below come from ChEMBL document CHEMBL4732035, “Design, synthesis, crystal structure and anti-plasmodial evaluation of tetrahydrobenzo[4,5]thieno[2,3-d]pyrimidine derivatives” (RSC Med Chem, 2021).

The IC50 is the concentration at which inhibition is half-maximal.

The nature of data set [1]: Selectivity index, ratio of IC50 for human HeLa cells to IC50 for chloroquine-resistant Plasmodium falciparum W2. It is filed as toxicity. Particulars: read-out: Selectivity Index. Summed up: (§1)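 Selectivity index is cell-line IC50 (A549 for line 2, HeLa for line 3) divided by W2 IC50. Cells grown in DMEM with 10% FBS, seeded at 1 × 10^4 per well and allowed to adhere 24 h at 37 °C. They were then exposed to graded concentrations for 24 h. MTT (4 mg/mL) was added for 4 h and formazan dissolved in DMSO. IC50 from log(inhibitor)-response fits, three independent experiments.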

The next data set has as its system A549. The experiment in a line: Cytotoxicity against human A549 cells assessed as reduction in cell viability preincubated for 24 hrs measured after 4 hrs by MTT assay. It is filed as functional, cell-based. In short, it runs like this: (§2)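 Cells were grown in DMEM with 10% fetal bovine serum, seeded at 1 × 10^4 cells per well and left 24 h at 37 °C to adhere. A range of compound concentrations was added for 24 h. Medium was then removed, MTT solution (4 mg mL−1) added for 4 h, and formazan dissolved in DMSO. Survival was expressed against untreated wells, and IC50 was fitted by log(inhibitor)–response nonlinear regression from three independent experiments.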

The next data set has as its system HeLa. The data set can be described thus: Cytotoxicity against human HeLa cells assessed as reduction in cell viability preincubated for 24 hrs measured after 4 hrs by MTT assay. It is filed as functional, cell-based. Summed up: as §2
A general note: Tetrazolium assays rely on reduction of a dye to a coloured formazan, in cell work by metabolically active cells.

A further data set deals with Plasmodium falciparum. The data set can be described thus: Antiplasmodial activity against chloroquine-resistant Plasmodium falciparum W2 assessed as growth inhibition after 48 hrs by flow cytometer. The following applies: W2, 48 h. It is filed as functional, organism-based. In short, it runs like this:
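Ring-stage W2 cultures in microwells exposed 48 h to a range of compound concentrations, added from DMSO stocks. Parasites then fixed in 1% formaldehyde/PBS pH 7.4 (48 h, RT) and stained with YOYO-1 (1 nM) in 0.1% Triton X-100/PBS. Parasitemia counted by flow cytometry (forward scatter vs fluorescence). IC50 fitted from % parasitemia vs untreated controls (R2 >0.95).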
For orientation: Flow cytometry measures light scatter and fluorescence of single cells or particles in a stream.

Data set [2] in a line: Selectivity index, ratio of IC50 for human A549 cells to IC50 for chloroquine-resistant Plasmodium falciparum W2. It is filed as toxicity. Particulars: read-out: Selectivity Index. Summed up:
as §1

With `Oc1ccccc1C(c1ccc(Cl)c(Cl)c1)N1CCN(c2ncnc3sc4c(c23)CCCC4)CC1` (stereo not drawn), the values for the selectivity ratio in data set [1] and in data set [2] were 13.7 and 15.3, respectively. Also, the half-maximal inhibitory concentration (IC50) in the data set on A549 is 11.5 µM; in the data set on HeLa, 10.3 µM; with Plasmodium falciparum, 0.752 µM.
With `Cc1ccc(C(c2ccccc2O)N2CCN(c3ncnc4sc5c(c34)CCCC5)CC2)cc1` (stereo not drawn), the IC50 in the data set on Plasmodium falciparum was determined as 1.34 µM.
With `COc1cccc(C(c2ccc(F)c(Cl)c2)N2CCN(c3ncnc4sc5c(c34)CCCC5)CC2)c1O` (stereo not drawn), the concentration for half-maximal inhibition (IC50) in the data set on Plasmodium falciparum was determined as 1.17 µM.
`COc1cccc(C(c2ccc(OC(F)(F)F)cc2)N2CCN(c3ncnc4sc5c(c34)CCCC5)CC2)c1O` (stereo not drawn): the IC50 in the data set with Plasmodium falciparum worked out at 1.22 µM.
On to `Oc1ccccc1C(c1ccc(F)cc1)N1CCN(c2ncnc3sc4c(c23)CCCC4)CC1` (stereo not drawn), for which, in the data set with Plasmodium falciparum, the half-maximal inhibitory concentration (IC50) worked out at 1.62 µM.
As for `COc1cccc(C(c2ccc(F)c(F)c2)N2CCN(c3ncnc4sc5c(c34)CCCC5)CC2)c1O` (stereo not drawn), the IC50 in the data set with Plasmodium falciparum amounted to 1.13 µM.
On to `COc1cccc2c1C(=O)c1c(O)c3c(c(O)c1C2=O)C[C@@](O)(C(=O)CO)C[C@@H]3O[C@H]1C[C@H](N)[C@H](O)[C@H](C)O1` [DOXORUBICIN], for which the results for the concentration for half-maximal inhibition (IC50) in the data set on A549 and in the data set with HeLa were 5.5 µM and 5.7 µM, respectively.
Turning to `Oc1ccccc1C(c1ccc(C(F)(F)F)cc1)N1CCN(c2ncnc3sc4c(c23)CCCC4)CC1` (stereo not drawn), the IC50 in the data set with Plasmodium falciparum came out at 1.37 µM.
For `COc1cccc(C(c2ccc(F)cc2)N2CCN(c3ncnc4sc5c(c34)CCCC5)CC2)c1O` (stereo not drawn), in the data set with Plasmodium falciparum, the IC50 was 2.26 µM.
The same measure, in the same setting: the figure for `COc1cccc(C(c2ccc(C)cc2)N2CCN(c3ncnc4sc5c(c34)CCCC5)CC2)c1O` (stereo not drawn) is 3.96 µM.
For the compound `COc1cccc(C(c2ccc(C(F)(F)F)cc2)N2CCN(c3ncnc4sc5c(c34)CCCC5)CC2)c1O` (stereo not drawn), the selectivity ratio in data set [1] is 9.59; in data set [2], 9.86. In addition, the half-inhibitory concentration (IC50) with A549 turned out to be 7.3 µM; with HeLa it was 7.1 µM; in the data set on Plasmodium falciparum, 0.749 µM.
For `Oc1ccccc1C(c1ccc(F)c(Cl)c1)N1CCN(c2ncnc3sc4c(c23)CCCC4)CC1` (stereo not drawn), in that order: 6.03, 8.01, 8.5 µM, 6.4 µM and 1.06 µM.
With `COc1ccc(C(c2cccc(OC)c2O)N2CCN(c3ncnc4sc5c(c34)CCCC5)CC2)cc1` (stereo not drawn), the IC50 with Plasmodium falciparum stood at 6.41 µM.
The same measure, in the same setting: the value for `COc1cccc(C(c2ccc(Cl)c(Cl)c2)N2CCN(c3ncnc4sc5c(c34)CCCC5)CC2)c1O` (stereo not drawn) was 1.34 µM.
`Oc1ccccc1C(c1ccc(F)c(F)c1)N1CCN(c2ncnc3sc4c(c23)CCCC4)CC1` (stereo not drawn): the selectivity ratio came out at 12.3 in data set [1] and 8.43 in data set [2]. The 50% inhibitory concentration (IC50) in the data set on A549 is 8.7 µM; in the data set on HeLa, 12.7 µM; with Plasmodium falciparum, 1.04 µM.
In the same order, the values of `Oc1ccccc1C(c1ccc(OC(F)(F)F)cc1)N1CCN(c2ncnc3sc4c(c23)CCCC4)CC1` (stereo not drawn) are 7.7, 6.09, 7.2 µM, 9.1 µM and 1.18 µM.
Consider `COc1ccc(C(c2ccccc2O)N2CCN(c3ncnc4sc5c(c34)CCCC5)CC2)cc1` (stereo not drawn), for which, in the data set with Plasmodium falciparum, the IC50 was 2.42 µM.
